Assay results as given in ChEMBL document CHEMBL1795269, “Novel (E)-5-styryl-2,2'-bithiophene derivatives as ligands for β-amyloid plaques” (Eur J Med Chem, 2011).

Experiments:
[1] = Octanol-phosphate buffer partition coefficient, log D of the compound at pH 7.4; assay type: physicochemical
Summary of the method: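 Radiotracer added to premixed n-octanol (3 g) and PBS (0.05 M, pH 7.4; 3 g), and partitioned between the two phases.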

Blood [2] = experiment: Biodistribution in Kunming mouse blood at 1 uCi, iv after 2 mins by gamma counting; assay type: ADME, organism-based; details: in vivo
Summary of the method: (§1)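 Female normal KunMing mice, about 20 g. [125I]-labelled tracer (1 μCi) in 100 μL saline injected into the tail vein. Mice killed at set times after injection; organs removed, weighed and counted in a gamma counter. %ID/g of wet tissue calculated against diluted aliquots of the injected dose.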

Blood [3] = experiment: Biodistribution in Kunming mouse blood at 1 uCi, iv after 15 mins by gamma counting; assay type: ADME, organism-based; details: in vivo, 0.25 h; summary of the method: as §1
Blood [4] = experiment: Biodistribution in Kunming mouse blood at 1 uCi, iv after 30 mins by gamma counting; assay type: ADME, organism-based; details: in vivo, 0.5 h; summary of the method: as §1
Blood [5] = experiment: Biodistribution in Kunming mouse blood at 1 uCi, iv after 60 mins by gamma counting; assay type: ADME, organism-based; details: in vivo, 1 h; summary of the method: as §1
Blood [6] = experiment: Biodistribution in Kunming mouse blood at 1 uCi, iv after 120 mins by gamma counting; assay type: ADME, organism-based; details: in vivo, 2 h; summary of the method: as §1
Brain [7] = experiment: Biodistribution in Kunming mouse brain at 1 uCi, iv after 2 mins by gamma counting; assay type: ADME, organism-based; details: in vivo; summary of the method: as §1
Brain [8] = experiment: Biodistribution in Kunming mouse brain at 1 uCi, iv after 15 mins by gamma counting; assay type: ADME, organism-based; details: in vivo, 0.25 h; summary of the method: as §1
Brain [9] = experiment: Biodistribution in Kunming mouse brain at 1 uCi, iv after 30 mins by gamma counting; assay type: ADME, organism-based; details: in vivo, 0.5 h; summary of the method: as §1
Brain [10] = experiment: Biodistribution in Kunming mouse brain at 1 uCi, iv after 60 mins by gamma counting; assay type: ADME, organism-based; details: in vivo, 1 h; summary of the method: as §1
Brain [11] = experiment: Biodistribution in Kunming mouse brain at 1 uCi, iv after 120 mins by gamma counting; assay type: ADME, organism-based; details: in vivo, 2 h; summary of the method: as §1
Heart [12] = experiment: Biodistribution in Kunming mouse heart at 1 uCi, iv after 2 mins by gamma counting; assay type: ADME, organism-based; details: in vivo; summary of the method: as §1
Heart [13] = experiment: Biodistribution in Kunming mouse heart at 1 uCi, iv after 15 mins by gamma counting; assay type: ADME, organism-based; details: in vivo, 0.25 h; summary of the method: as §1
Heart [14] = experiment: Biodistribution in Kunming mouse heart at 1 uCi, iv after 30 mins by gamma counting; assay type: ADME, organism-based; details: in vivo, 0.5 h; summary of the method: as §1
Heart [15] = experiment: Biodistribution in Kunming mouse heart at 1 uCi, iv after 60 mins by gamma counting; assay type: ADME, organism-based; details: in vivo, 1 h; summary of the method: as §1
Heart [16] = experiment: Biodistribution in Kunming mouse heart at 1 uCi, iv after 120 mins by gamma counting; assay type: ADME, organism-based; details: in vivo, 2 h; summary of the method: as §1
Liver [17] = experiment: Biodistribution in Kunming mouse liver at 1 uCi, iv after 2 mins by gamma counting; assay type: ADME, organism-based; details: in vivo; summary of the method: as §1
Liver [18] = experiment: Biodistribution in Kunming mouse liver at 1 uCi, iv after 15 mins by gamma counting; assay type: ADME, organism-based; details: in vivo, 0.25 h; summary of the method: as §1
Liver [19] = experiment: Biodistribution in Kunming mouse liver at 1 uCi, iv after 30 mins by gamma counting; assay type: ADME, organism-based; details: in vivo, 0.5 h; summary of the method: as §1
Liver [20] = experiment: Biodistribution in Kunming mouse liver at 1 uCi, iv after 60 mins by gamma counting; assay type: ADME, organism-based; details: in vivo, 1 h; summary of the method: as §1
Liver [21] = experiment: Biodistribution in Kunming mouse liver at 1 uCi, iv after 120 mins by gamma counting; assay type: ADME, organism-based; details: in vivo, 2 h; summary of the method: as §1
Spleen [22] = experiment: Biodistribution in Kunming mouse spleen at 1 uCi, iv after 2 mins by gamma counting; assay type: ADME, organism-based; details: in vivo; summary of the method: as §1
Spleen [23] = experiment: Biodistribution in Kunming mouse spleen at 1 uCi, iv after 15 mins by gamma counting; assay type: ADME, organism-based; details: in vivo, 0.25 h; summary of the method: as §1
Spleen [24] = experiment: Biodistribution in Kunming mouse spleen at 1 uCi, iv after 30 mins by gamma counting; assay type: ADME, organism-based; details: in vivo, 0.5 h; summary of the method: as §1
Spleen [25] = experiment: Biodistribution in Kunming mouse spleen at 1 uCi, iv after 60 mins by gamma counting; assay type: ADME, organism-based; details: in vivo, 1 h; summary of the method: as §1
Spleen [26] = experiment: Biodistribution in Kunming mouse spleen at 1 uCi, iv after 120 mins by gamma counting; assay type: ADME, organism-based; details: in vivo, 2 h; summary of the method: as §1
Lung [27] = experiment: Biodistribution in Kunming mouse lung at 1 uCi, iv after 2 mins by gamma counting; assay type: ADME, organism-based; details: in vivo; summary of the method: as §1
Lung [28] = experiment: Biodistribution in Kunming mouse lung at 1 uCi, iv after 15 mins by gamma counting; assay type: ADME, organism-based; details: in vivo, 0.25 h; summary of the method: as §1
Lung [29] = experiment: Biodistribution in Kunming mouse lung at 1 uCi, iv after 30 mins by gamma counting; assay type: ADME, organism-based; details: in vivo, 0.5 h; summary of the method: as §1
Lung [30] = experiment: Biodistribution in Kunming mouse lung at 1 uCi, iv after 60 mins by gamma counting; assay type: ADME, organism-based; details: in vivo, 1 h; summary of the method: as §1
Lung [31] = experiment: Biodistribution in Kunming mouse lung at 1 uCi, iv after 120 mins by gamma counting; assay type: ADME, organism-based; details: in vivo, 2 h; summary of the method: as §1
Kidney [32] = experiment: Biodistribution in Kunming mouse kidney at 1 uCi, iv after 2 mins by gamma counting; assay type: ADME, organism-based; details: in vivo; summary of the method: as §1
Kidney [33] = experiment: Biodistribution in Kunming mouse kidney at 1 uCi, iv after 15 mins by gamma counting; assay type: ADME, organism-based; details: in vivo, 0.25 h; summary of the method: as §1
Kidney [34] = experiment: Biodistribution in Kunming mouse kidney at 1 uCi, iv after 60 mins by gamma counting; assay type: ADME, organism-based; details: in vivo, 1 h; summary of the method: as §1
Kidney [35] = experiment: Biodistribution in Kunming mouse kidney at 1 uCi, iv after 120 mins by gamma counting; assay type: ADME, organism-based; details: in vivo, 2 h; summary of the method: as §1
Stomach [36] = experiment: Biodistribution in Kunming mouse stomach assessed per organ at 1 uCi, iv after 2 mins by gamma counting; assay type: ADME, organism-based; details: in vivo; summary of the method: as §1
Stomach [37] = experiment: Biodistribution in Kunming mouse stomach assessed per organ at 1 uCi, iv after 15 mins by gamma counting; assay type: ADME, organism-based; details: in vivo, 0.25 h; summary of the method: as §1
Stomach [38] = experiment: Biodistribution in Kunming mouse stomach assessed per organ at 1 uCi, iv after 30 mins by gamma counting; assay type: ADME, organism-based; details: in vivo, 0.5 h; summary of the method: as §1
Stomach [39] = experiment: Biodistribution in Kunming mouse stomach assessed per organ at 1 uCi, iv after 60 mins by gamma counting; assay type: ADME, organism-based; details: in vivo, 1 h
Stomach [40] = experiment: Biodistribution in Kunming mouse stomach assessed per organ at 1 uCi, iv after 120 mins by gamma counting; assay type: ADME, organism-based; details: in vivo, 2 h; summary of the method: as §1
Muscle tissue [41] = experiment: Biodistribution in Kunming mouse muscle at 1 uCi, iv after 2 mins by gamma counting; assay type: ADME, organism-based; details: in vivo; summary of the method: as §1
Muscle tissue [42] = experiment: Biodistribution in Kunming mouse muscle at 1 uCi, iv after 15 mins by gamma counting; assay type: ADME, organism-based; details: in vivo, 0.25 h; summary of the method: as §1
Muscle tissue [43] = experiment: Biodistribution in Kunming mouse muscle at 1 uCi, iv after 30 mins by gamma counting; assay type: ADME, organism-based; details: in vivo, 0.5 h; summary of the method: as §1
Muscle tissue [44] = experiment: Biodistribution in Kunming mouse muscle at 1 uCi, iv after 60 mins by gamma counting; assay type: ADME, organism-based; details: in vivo, 1 h; summary of the method: as §1
Muscle tissue [45] = experiment: Biodistribution in Kunming mouse muscle at 1 uCi, iv after 120 mins by gamma counting; assay type: ADME, organism-based; details: in vivo, 2 h; summary of the method: as §1
Kidney [46] = experiment: Biodistribution in Kunming mouse kidney at 1 uCi, iv after 30 mins by gamma counting; assay type: ADME, organism-based; details: in vivo, 0.5 h; summary of the method: as §1

SMILES: COc1ccc(/C=C/c2ccc(-c3ccc([125I])s3)s2)cc1
- logD [1]: 3.07
- Drug uptake (Blood [2]): 11.21 % ID/g
- Drug uptake (Blood [3]): 7.99 % ID/g
- Drug uptake (Blood [4]): 6.18 % ID/g
- Drug uptake (Blood [5]): 6.7 % ID/g
- Drug uptake (Blood [6]): 6.85 % ID/g
- Drug uptake (Brain [7]): 0.5 % ID/g
- Drug uptake (Brain [8]): 0.44 % ID/g
- Drug uptake (Brain [9]): 0.39 % ID/g
- Drug uptake (Brain [10]): 0.5 % ID/g
- Drug uptake (Brain [11]): 0.59 % ID/g
- Drug uptake (Heart [12]): 5.08 % ID/g
- Drug uptake (Heart [13]): 6.25 % ID/g
- Drug uptake (Heart [14]): 5.55 % ID/g
- Drug uptake (Heart [15]): 5.33 % ID/g
- Drug uptake (Heart [16]): 4.18 % ID/g
- Drug uptake (Liver [17]): 45.73 % ID/g
- Drug uptake (Liver [18]): 46.86 % ID/g
- Drug uptake (Liver [19]): 26.91 % ID/g
- Drug uptake (Liver [20]): 15.74 % ID/g
- Drug uptake (Liver [21]): 11 % ID/g
- Drug uptake (Spleen [22]): 9.14 % ID/g
- Drug uptake (Spleen [23]): 11.2 % ID/g
- Drug uptake (Spleen [24]): 9.4 % ID/g
- Drug uptake (Spleen [25]): 6.38 % ID/g
- Drug uptake (Spleen [26]): 7.21 % ID/g
- Drug uptake (Lung [27]): 26.17 % ID/g
- Drug uptake (Lung [28]): 16.37 % ID/g
- Drug uptake (Lung [29]): 12.95 % ID/g
- Drug uptake (Lung [30]): 10.45 % ID/g
- Drug uptake (Lung [31]): 7.08 % ID/g
- Drug uptake (Kidney [32]): 4.82 % ID/g
- Drug uptake (Kidney [33]): 6.61 % ID/g
- Drug uptake (Kidney [34]): 6.42 % ID/g
- Drug uptake (Kidney [35]): 6.33 % ID/g
- Drug uptake (Stomach [36]): 0.39 %ID
- Drug uptake (Stomach [37]): 2.6 %ID
- Drug uptake (Stomach [38]): 5.11 %ID
- Drug uptake (Stomach [39]): 8.9 %ID
- Drug uptake (Stomach [40]): 20.22 %ID
- Drug uptake (Muscle tissue [41]): 1.61 % ID/g
- Drug uptake (Muscle tissue [42]): 2.23 % ID/g
- Drug uptake (Muscle tissue [43]): 2.12 % ID/g
- Drug uptake (Muscle tissue [44]): 3.95 % ID/g
- Drug uptake (Muscle tissue [45]): 2.83 % ID/g
- Drug uptake (Kidney [46]): 5.92 % ID/g
